Results published in ChEMBL document CHEMBL1157613, “Salicylic acid based small molecule inhibitor for the oncogenic Src homology-2 domain containing protein tyrosine phosphatase-2 (SHP2)” (J Med Chem, 2010).
The source made the active and inactive calls. No cut-off for these calls is given here.

How the values were obtained:
[1] = molecular target: Tyrosine-protein phosphatase non-receptor type 6 (Homo sapiens, UniProt P29350); experiment: Inhibition of SHP1 expressed in Escherichia coli assessed as inhibition of p-nitrophenyl phosphate hydrolysis at pH 7 by spectrophotometry
[2] = molecular target: T1, Tyrosine-protein phosphatase non-receptor type 22 (Homo sapiens, UniProt Q9Y2R2); experiment: Inhibition of Lyp expressed in Escherichia coli assessed as inhibition of p-nitrophenyl phosphate hydrolysis at pH 7 by spectrophotometry
T1 sequence (Q9Y2R2 whole entry): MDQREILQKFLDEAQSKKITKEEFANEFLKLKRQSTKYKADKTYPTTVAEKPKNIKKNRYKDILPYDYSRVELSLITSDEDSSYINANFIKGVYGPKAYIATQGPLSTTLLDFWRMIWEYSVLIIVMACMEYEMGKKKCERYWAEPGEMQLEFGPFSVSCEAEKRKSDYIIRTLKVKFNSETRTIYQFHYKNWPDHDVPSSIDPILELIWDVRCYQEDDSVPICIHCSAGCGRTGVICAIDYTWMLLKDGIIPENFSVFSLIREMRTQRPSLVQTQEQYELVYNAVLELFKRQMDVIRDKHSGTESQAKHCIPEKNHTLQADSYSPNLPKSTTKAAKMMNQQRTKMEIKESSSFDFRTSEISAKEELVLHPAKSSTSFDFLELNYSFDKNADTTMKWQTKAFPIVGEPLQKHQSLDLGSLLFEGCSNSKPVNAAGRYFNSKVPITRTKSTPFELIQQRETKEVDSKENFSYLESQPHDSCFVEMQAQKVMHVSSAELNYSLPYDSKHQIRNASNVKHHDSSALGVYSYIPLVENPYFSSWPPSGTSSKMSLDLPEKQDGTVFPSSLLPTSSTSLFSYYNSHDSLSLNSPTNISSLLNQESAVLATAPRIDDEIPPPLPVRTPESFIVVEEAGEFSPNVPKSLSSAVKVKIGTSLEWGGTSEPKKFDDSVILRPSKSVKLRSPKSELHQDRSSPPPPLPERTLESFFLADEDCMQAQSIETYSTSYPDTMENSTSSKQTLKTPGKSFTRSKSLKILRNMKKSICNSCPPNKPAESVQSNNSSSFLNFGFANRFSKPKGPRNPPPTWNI

[3] = molecular target: Tyrosine-protein phosphatase non-receptor type 13 (Homo sapiens, UniProt Q12923); experiment: Inhibition of FAP1 expressed in Escherichia coli assessed as inhibition of p-nitrophenyl phosphate hydrolysis at pH 7 by spectrophotometry
[4] = molecular target: Receptor-type tyrosine-protein phosphatase alpha (Homo sapiens, UniProt P18433); experiment: Inhibition of PTPalpha expressed in Escherichia coli assessed as inhibition of p-nitrophenyl phosphate hydrolysis at pH 7 by spectrophotometry
[5] = molecular target: T2, Dual specificity protein phosphatase CDC14A (Homo sapiens, UniProt Q9UNH5); experiment: Inhibition of Cdc14A expressed in Escherichia coli assessed as inhibition of p-nitrophenyl phosphate hydrolysis at pH 7 by spectrophotometry
T2 sequence (Q9UNH5 whole entry): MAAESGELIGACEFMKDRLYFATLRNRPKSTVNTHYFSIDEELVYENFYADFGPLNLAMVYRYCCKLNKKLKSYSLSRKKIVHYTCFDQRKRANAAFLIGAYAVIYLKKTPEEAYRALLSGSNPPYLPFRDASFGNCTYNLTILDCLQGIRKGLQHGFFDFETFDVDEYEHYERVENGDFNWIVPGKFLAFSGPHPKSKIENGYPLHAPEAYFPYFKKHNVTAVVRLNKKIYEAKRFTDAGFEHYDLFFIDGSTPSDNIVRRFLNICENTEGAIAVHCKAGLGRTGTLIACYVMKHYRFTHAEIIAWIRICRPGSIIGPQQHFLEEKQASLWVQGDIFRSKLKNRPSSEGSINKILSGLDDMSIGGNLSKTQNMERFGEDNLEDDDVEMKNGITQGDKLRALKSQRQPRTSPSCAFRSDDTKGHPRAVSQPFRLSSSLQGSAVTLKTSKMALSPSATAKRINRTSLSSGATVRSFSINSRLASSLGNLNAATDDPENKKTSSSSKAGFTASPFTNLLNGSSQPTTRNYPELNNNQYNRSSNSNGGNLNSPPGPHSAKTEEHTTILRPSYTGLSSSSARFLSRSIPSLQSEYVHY

[6] = molecular target: T3, Tyrosine-protein phosphatase non-receptor type 11 (Mus musculus) (UniProt P35235); experiment: Inhibition of SHP2-dependent ERK1/2 activation in EGF-stimulated mouse NIH/3T3 cells assessed as phosphorylated ERK1/2 level at 10 uM treated for 3 hrs before EGF challenge measured after 60 mins of EGF stimulation by immunoblot analysis; format: cell-based; details: NIH3T3
T3 sequence (whole entry): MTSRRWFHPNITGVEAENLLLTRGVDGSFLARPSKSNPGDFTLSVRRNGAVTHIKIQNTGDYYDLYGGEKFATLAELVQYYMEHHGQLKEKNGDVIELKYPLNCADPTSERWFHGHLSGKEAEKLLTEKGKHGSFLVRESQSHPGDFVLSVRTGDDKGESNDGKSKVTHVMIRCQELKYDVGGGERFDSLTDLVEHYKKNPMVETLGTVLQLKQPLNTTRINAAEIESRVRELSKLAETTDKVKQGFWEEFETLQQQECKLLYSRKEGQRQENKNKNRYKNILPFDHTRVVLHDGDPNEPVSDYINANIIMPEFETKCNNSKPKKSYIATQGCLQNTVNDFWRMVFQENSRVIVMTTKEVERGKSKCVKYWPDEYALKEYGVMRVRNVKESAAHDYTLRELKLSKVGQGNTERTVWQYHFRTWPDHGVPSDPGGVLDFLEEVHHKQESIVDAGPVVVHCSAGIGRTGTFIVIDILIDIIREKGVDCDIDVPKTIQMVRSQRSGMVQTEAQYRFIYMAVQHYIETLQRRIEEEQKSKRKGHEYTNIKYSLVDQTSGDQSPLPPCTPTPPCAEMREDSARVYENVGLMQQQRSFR

[7] = organism: Mus musculus; experiment: Antiproliferative activity against GM-CSF-stimulated C57/BL6 mouse low density BM-MNC expressing SHP2 E76K mutant assessed as inhibition of hyperproliferation at 10 uM after 16 hrs by [3H]thymidine incorporation assay; format: functional; details: C57Bl/6
In short: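 Marrow low-density mononuclear cells from C57Bl/6 mice (Ficoll), prestimulated 24 h with SCF, G-CSF, Tpo (100 ng/mL), retrovirally transduced 48 h with wild-type SHP2, D61Y or E76K, EGFP-sorted. Starved 4 h in 0.2% BSA; 5 × 10^4 cells cultured 16 h in GM-CSF 0-1 ng/mL ± 10 μM compound, then pulsed with 1.0 μCi [3H]thymidine for 6-8 h; counts per minute; n = 3.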

[8] = organism: Mus musculus; experiment: Antiproliferative activity against GM-CSF-stimulated C57/BL6 mouse low density BM-MNC assessed as inhibition of hyperproliferation at 10 uM after 16 hrs by [3H]thymidine incorporation assay; details: C57Bl/6

Sequence of Tyrosine-protein phosphatase non-receptor type 13 (Q12923 whole entry): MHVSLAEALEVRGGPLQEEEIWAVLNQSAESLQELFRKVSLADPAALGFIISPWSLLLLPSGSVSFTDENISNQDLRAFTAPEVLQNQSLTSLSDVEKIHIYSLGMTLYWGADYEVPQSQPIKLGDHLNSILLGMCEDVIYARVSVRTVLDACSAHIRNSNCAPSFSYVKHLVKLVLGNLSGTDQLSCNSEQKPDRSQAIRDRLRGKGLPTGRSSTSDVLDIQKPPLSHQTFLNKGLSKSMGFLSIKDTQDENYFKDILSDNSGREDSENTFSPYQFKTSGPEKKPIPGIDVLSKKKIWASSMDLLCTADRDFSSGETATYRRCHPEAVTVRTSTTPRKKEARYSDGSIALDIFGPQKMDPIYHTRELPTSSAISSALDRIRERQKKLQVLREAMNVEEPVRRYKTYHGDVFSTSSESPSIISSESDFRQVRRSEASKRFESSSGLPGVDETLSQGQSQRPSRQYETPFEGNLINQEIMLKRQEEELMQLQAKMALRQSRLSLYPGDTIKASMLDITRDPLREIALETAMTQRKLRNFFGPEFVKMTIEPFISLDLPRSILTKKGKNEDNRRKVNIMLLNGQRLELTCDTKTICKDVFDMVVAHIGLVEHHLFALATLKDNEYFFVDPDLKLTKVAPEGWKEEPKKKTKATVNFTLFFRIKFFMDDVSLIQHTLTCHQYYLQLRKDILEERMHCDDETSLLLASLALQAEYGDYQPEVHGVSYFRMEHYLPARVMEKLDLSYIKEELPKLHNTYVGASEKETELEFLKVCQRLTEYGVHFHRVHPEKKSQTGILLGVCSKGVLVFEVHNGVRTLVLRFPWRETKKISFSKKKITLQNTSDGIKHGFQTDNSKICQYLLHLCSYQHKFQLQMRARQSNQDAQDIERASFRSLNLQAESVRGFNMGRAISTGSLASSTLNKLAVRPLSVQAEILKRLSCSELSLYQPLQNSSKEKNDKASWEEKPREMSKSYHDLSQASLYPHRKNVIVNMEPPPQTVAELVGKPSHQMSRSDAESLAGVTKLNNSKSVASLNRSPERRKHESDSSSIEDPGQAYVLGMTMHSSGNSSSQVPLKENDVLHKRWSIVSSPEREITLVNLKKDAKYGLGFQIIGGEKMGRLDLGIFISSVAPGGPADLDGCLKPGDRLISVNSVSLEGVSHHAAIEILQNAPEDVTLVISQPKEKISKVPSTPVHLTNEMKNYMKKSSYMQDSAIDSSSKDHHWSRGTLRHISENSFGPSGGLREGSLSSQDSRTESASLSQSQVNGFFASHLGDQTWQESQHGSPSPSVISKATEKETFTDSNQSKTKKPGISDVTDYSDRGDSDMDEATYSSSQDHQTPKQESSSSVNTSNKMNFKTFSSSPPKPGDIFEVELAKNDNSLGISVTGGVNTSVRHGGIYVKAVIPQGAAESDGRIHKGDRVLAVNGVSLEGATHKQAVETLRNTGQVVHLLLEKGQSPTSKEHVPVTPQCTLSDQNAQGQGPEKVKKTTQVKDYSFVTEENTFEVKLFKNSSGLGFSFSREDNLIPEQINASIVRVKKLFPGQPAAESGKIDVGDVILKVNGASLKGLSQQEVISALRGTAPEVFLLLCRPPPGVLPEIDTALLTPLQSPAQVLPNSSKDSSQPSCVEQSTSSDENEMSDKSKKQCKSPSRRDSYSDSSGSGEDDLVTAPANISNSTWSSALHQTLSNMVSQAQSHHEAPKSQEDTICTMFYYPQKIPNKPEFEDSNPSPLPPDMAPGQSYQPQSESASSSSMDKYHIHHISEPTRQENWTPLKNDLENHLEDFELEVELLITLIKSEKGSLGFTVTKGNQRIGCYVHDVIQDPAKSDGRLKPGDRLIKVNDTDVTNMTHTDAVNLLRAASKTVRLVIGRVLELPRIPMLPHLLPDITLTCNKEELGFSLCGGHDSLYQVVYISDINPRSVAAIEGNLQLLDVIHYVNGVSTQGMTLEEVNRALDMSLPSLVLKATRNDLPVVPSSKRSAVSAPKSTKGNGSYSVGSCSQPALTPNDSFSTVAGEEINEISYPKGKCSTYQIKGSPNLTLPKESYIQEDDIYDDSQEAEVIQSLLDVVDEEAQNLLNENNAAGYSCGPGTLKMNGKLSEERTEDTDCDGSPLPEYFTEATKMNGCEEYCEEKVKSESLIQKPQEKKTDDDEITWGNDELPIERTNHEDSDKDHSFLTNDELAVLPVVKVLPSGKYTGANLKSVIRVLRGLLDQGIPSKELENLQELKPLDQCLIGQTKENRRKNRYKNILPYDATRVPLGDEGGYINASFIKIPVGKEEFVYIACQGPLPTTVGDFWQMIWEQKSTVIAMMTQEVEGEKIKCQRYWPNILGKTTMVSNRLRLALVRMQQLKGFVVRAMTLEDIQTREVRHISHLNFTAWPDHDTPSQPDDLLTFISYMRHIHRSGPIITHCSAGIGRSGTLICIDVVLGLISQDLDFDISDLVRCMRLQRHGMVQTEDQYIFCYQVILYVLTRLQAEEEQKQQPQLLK
Sequence of Tyrosine-protein phosphatase non-receptor type 6 (P29350 whole entry): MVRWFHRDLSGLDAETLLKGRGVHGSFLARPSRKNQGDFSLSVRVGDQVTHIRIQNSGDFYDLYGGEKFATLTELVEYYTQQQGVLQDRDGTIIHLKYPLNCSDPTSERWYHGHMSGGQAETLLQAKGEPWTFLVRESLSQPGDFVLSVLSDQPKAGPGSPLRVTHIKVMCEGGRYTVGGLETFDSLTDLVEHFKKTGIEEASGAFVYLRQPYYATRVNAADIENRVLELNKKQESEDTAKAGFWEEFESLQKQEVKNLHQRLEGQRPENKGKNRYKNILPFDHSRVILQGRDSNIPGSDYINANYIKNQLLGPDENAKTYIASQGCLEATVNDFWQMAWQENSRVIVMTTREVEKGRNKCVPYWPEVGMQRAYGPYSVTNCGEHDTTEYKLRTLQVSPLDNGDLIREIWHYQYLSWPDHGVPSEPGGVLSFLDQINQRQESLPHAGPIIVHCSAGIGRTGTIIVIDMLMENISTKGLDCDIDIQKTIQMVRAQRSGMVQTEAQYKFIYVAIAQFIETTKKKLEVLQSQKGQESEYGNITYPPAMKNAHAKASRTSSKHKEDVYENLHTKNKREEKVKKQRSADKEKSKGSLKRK
Sequence of Receptor-type tyrosine-protein phosphatase alpha (P18433 whole entry): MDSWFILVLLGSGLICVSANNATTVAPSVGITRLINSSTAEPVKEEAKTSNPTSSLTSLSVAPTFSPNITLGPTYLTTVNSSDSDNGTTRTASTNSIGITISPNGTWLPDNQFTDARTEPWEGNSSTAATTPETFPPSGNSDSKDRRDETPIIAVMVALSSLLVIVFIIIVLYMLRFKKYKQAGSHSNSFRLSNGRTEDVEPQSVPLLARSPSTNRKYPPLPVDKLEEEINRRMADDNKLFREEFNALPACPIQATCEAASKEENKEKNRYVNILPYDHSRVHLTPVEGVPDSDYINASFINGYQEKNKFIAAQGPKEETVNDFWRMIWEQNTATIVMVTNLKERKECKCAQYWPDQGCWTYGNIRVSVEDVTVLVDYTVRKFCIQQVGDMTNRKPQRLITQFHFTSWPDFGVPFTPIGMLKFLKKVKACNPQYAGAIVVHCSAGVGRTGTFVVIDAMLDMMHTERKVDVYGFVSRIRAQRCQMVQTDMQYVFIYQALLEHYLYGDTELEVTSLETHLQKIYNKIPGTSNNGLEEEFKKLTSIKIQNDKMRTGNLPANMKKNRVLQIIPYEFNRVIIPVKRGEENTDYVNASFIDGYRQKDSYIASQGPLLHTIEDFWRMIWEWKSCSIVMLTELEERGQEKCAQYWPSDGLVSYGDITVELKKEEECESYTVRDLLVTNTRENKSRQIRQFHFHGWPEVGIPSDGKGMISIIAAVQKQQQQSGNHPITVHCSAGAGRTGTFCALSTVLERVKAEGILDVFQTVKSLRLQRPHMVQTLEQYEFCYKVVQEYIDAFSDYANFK

`Cn1c(-c2ccccc2)c(-c2cn(CCC(=O)Nc3ccc(-c4ccccc4)cc3)nn2)c2cc(C(=O)O)c(O)cc21` gave an IC50 [1] of 15.7 µM, an IC50 [2] of 25 µM and an IC50 [3] of 20.3 µM. For the same molecule, the IC50 [4] was > 50 µM, the IC50 [5] was > 50 µM and the inhibition [6] was “Active”. The Activity [7] was “Active” and the Activity [8] was “Active”.
